System: KRAS2 G12D RNA
Assay: CD thermal melting of TO-PNA-peptide:RNA duplexes
Format: binding
Method in brief: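 Gel-purified synthetic RNA 20mers were annealed with the test compound at 1 μM each (final) in sodium phosphate, 1.0 M NaCl, 5 mM EDTA, pH 7.2, by heating at 95 °C for 10 min and then cooling for 10 min. CD at 265 nm was tracked over a 25→95 °C ramp at 0.5 °C/min, with baseline slopes subtracted. Tm was taken as the first-derivative maximum (two-state model); n = 3, ± SD.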

GCCATOTCAGCTCC-AEEA-D(Cys-Ser-Lys-Cys) (disulfide) [TO2]
Tm decrease relative to TO1 (12mer) KRAS2 G12D duplex: 2 °C

— article PMC4166030 (Bioconjugate Chemistry, 2014)
